According to ChEMBL document CHEMBL1649446, “Comparative antipneumococcal activities of sulopenem and other drugs” (2009):
In brackets after ≈: the same amount, converted by molar mass.

Key:
Assay type in all cases: functional
Streptococcus pneumoniae [1] = experiment: Antimicrobial activity against Streptococcus pneumoniae 1 by time-kill analysis
How it was run: (§1)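 Time-kill in cation-adjusted Mueller-Hinton broth with 5% lysed horse blood; inocula 5 × 105 to 5 × 10^6 CFU/ml; drugs at MIC, 2× and 4× MIC; 35°C shaking water bath; viable counts at 0, 3, 6, 12 and 24 h. Bactericidal if ≥3 log10 CFU/ml (99.9%) reduction from original inoculum; 90% and 99% killing also scored.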

Streptococcus pneumoniae [2] = experiment: Antimicrobial activity against Streptococcus pneumoniae 2 by time-kill analysis
How it was run: as §1, with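 “12,” for “12 and”, “=” for “if”, “drop” for “reduction”, “90%/99%/99.9%” for “90% and 99%”, “scored per strain.” for “also scored.”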

Streptococcus pneumoniae [3] = experiment: Antimicrobial activity against Streptococcus pneumoniae 3 by time-kill analysis
How it was run: as §1, with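 “12,” for “12 and”, “=” for “if”, “drop” for “reduction”, “90%/99%/99.9%” for “90% and 99%”, “scored per strain.” for “also scored.”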

Streptococcus pneumoniae [4] = experiment: Antimicrobial activity against Streptococcus pneumoniae 4 by time-kill analysis
How it was run: as §1, with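 “12,” for “12 and”, “=” for “if”, “drop” for “reduction”, “90%/99%/99.9%” for “90% and 99%”, “scored per strain.” for “also scored.”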

Streptococcus pneumoniae [5] = experiment: Antimicrobial activity against Streptococcus pneumoniae 5 by time-kill analysis; how it was run: as §1
Streptococcus pneumoniae [6] = experiment: Antimicrobial activity against Streptococcus pneumoniae 6 by time-kill analysis
How it was run: as §1, with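 “12,” for “12 and”, “=” for “if”, “drop” for “reduction”, “90%/99%/99.9%” for “90% and 99%”, “scored per strain.” for “also scored.”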

Streptococcus pneumoniae [7] = experiment: Antimicrobial activity against Streptococcus pneumoniae 7 by time-kill analysis
How it was run: as §1, with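 “12,” for “12 and”, “=” for “if”, “drop” for “reduction”, “90%/99%/99.9%” for “90% and 99%”, “scored per strain.” for “also scored.”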

Streptococcus pneumoniae [8] = experiment: Antimicrobial activity against Streptococcus pneumoniae 8 by time-kill analysis
How it was run: as §1, with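 “12,” for “12 and”, “=” for “if”, “drop” for “reduction”, “90%/99%/99.9%” for “90% and 99%”, “scored per strain.” for “also scored.”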

Streptococcus pneumoniae [9] = experiment: Antimicrobial activity against Streptococcus pneumoniae 9 by time-kill analysis; how it was run: as §1
Streptococcus pneumoniae [10] = experiment: Antimicrobial activity against Streptococcus pneumoniae 10 by time-kill analysis
How it was run: as §1, with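 “12,” for “12 and”, “=” for “if”, “drop” for “reduction”, “90%/99%/99.9%” for “90% and 99%”, “scored per strain.” for “also scored.”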

Streptococcus pneumoniae [11] = experiment: Antimicrobial activity against Streptococcus pneumoniae 11 by time-kill analysis
How it was run: as §1, with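 “12,” for “12 and”, “=” for “if”, “drop” for “reduction”, “90%/99%/99.9%” for “90% and 99%”, “scored per strain.” for “also scored.”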

Streptococcus pneumoniae [12] = experiment: Antimicrobial activity against Streptococcus pneumoniae 12 by time-kill analysis
How it was run: as §1, with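 “12,” for “12 and”, “=” for “if”, “drop” for “reduction”, “90%/99%/99.9%” for “90% and 99%”, “scored per strain.” for “also scored.”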

Streptococcus pneumoniae [13] = experiment: Antimicrobial activity against penicillin-susceptible Streptococcus pneumoniae by agar dilution method
Streptococcus pneumoniae [14] = experiment: Antimicrobial activity against penicillin-intermediate Streptococcus pneumoniae by agar dilution method
Streptococcus pneumoniae [15] = experiment: Antimicrobial activity against penicillin-resistant Streptococcus pneumoniae by agar dilution method
How it was run: (§2)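 Agar dilution MIC on Mueller-Hinton agar with 5% sheep blood, inocula 10^4 CFU/spot; amoxicillin-clavulanate combined 1:2; S. pneumoniae ATCC 49619 quality control each run.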

Streptococcus pneumoniae [16] = experiment: Antimicrobial activity against Streptococcus pneumoniae 19A by agar dilution method; how it was run: as §2
Streptococcus pneumoniae [17] = experiment: Antimicrobial activity against Streptococcus pneumoniae isolate 1055 by agar dilution method
Streptococcus pneumoniae [18] = experiment: Antimicrobial activity against Streptococcus pneumoniae isolate 1564 by agar dilution method

With C[C@@H](O)[C@H]1C(=O)N2C(C(=O)O)=C(S[C@@H]3CN[C@H](C(=O)Nc4cccc(C(=O)O)c4)C3)[C@H](C)[C@H]12 [ERTAPENEM] the MIC (Streptococcus pneumoniae [1]) was 0.03 µg/mL (≈ 0.0631 µM), the MIC (Streptococcus pneumoniae [2]) was 0.03 µg/mL (≈ 0.0631 µM) and the MIC (Streptococcus pneumoniae [3]) was 0.25 µg/mL (≈ 0.526 µM). The MIC (Streptococcus pneumoniae [4]) was 1 µg/mL (≈ 2.1 µM), the MIC (Streptococcus pneumoniae [5]) was 4 µg/mL (≈ 8.41 µM) and the MIC (Streptococcus pneumoniae [6]) was 0.12 µg/mL (≈ 0.252 µM). It also gave an MIC (Streptococcus pneumoniae [7]) of 2 µg/mL (≈ 4.21 µM), an MIC (Streptococcus pneumoniae [8]) of 1 µg/mL (≈ 2.1 µM) and an MIC (Streptococcus pneumoniae [9]) of 0.12 µg/mL (≈ 0.252 µM). The MIC (Streptococcus pneumoniae [10]) was 0.12 µg/mL (≈ 0.252 µM), the MIC (Streptococcus pneumoniae [11]) was 2 µg/mL (≈ 4.21 µM) and the MIC (Streptococcus pneumoniae [12]) was 0.5 µg/mL (≈ 1.05 µM).

In the case of C[C@H]1COc2c(N3CCN(C)CC3)c(F)cc3c(=O)c(C(=O)O)cn1c23.C[C@H]1COc2c(N3CCN(C)CC3)c(F)cc3c(=O)c(C(=O)O)cn1c23.O [LEVOFLOXACIN], the MIC50 (Streptococcus pneumoniae [13]) is reported as 1 µg/mL, the MIC90 (Streptococcus pneumoniae [13]) is reported as 16 µg/mL and the MIC50 (Streptococcus pneumoniae [14]) is reported as 1 µg/mL. It also gave an MIC90 (Streptococcus pneumoniae [14]) of 2 µg/mL, an MIC50 (Streptococcus pneumoniae [15]) of 1 µg/mL and an MIC90 (Streptococcus pneumoniae [15]) of 4 µg/mL. For the same compound, the MIC50 (Streptococcus pneumoniae [16]) was 2 µg/mL and the MIC90 (Streptococcus pneumoniae [16]) was 2 µg/mL.

For COc1c(N2C[C@@H]3CCCN[C@@H]3C2)c(F)cc2c(=O)c(C(=O)O)cn(C3CC3)c12 [MOXIFLOXACIN], the MIC (Streptococcus pneumoniae [1]) was 4 µg/mL (≈ 9.96 µM), the MIC (Streptococcus pneumoniae [4]) was 2 µg/mL (≈ 4.98 µM) and the MIC (Streptococcus pneumoniae [17]) was 4 µg/mL (≈ 9.96 µM). For the same compound, the MIC (Streptococcus pneumoniae [18]) was 0.25 µg/mL (≈ 0.623 µM).

For CC[C@H]1OC(=O)[C@H](C)C(=O)[C@H](C)[C@@H](O[C@@H]2O[C@H](C)C[C@H](N(C)C)[C@H]2O)[C@](C)(OC)C[C@@H](C)C(=O)[C@H](C)[C@H]2N(CCCCn3cnc(-c4cccnc4)c3)C(=O)O[C@]12C [TELITHROMYCIN], the MIC (Streptococcus pneumoniae [1]) was 0.03 µg/mL (≈ 0.0369 µM), the MIC (Streptococcus pneumoniae [2]) was 0.008 µg/mL (≈ 0.00985 µM) and the MIC (Streptococcus pneumoniae [3]) was 0.12 µg/mL (≈ 0.148 µM). For the same compound, the MIC (Streptococcus pneumoniae [4]) was 0.008 µg/mL (≈ 0.00985 µM), the MIC (Streptococcus pneumoniae [5]) was 0.12 µg/mL (≈ 0.148 µM) and the MIC (Streptococcus pneumoniae [6]) was 0.004 µg/mL (≈ 0.00493 µM). The MIC (Streptococcus pneumoniae [7]) was 0.06 µg/mL (≈ 0.0739 µM), the MIC (Streptococcus pneumoniae [8]) was 0.12 µg/mL (≈ 0.148 µM) and the MIC (Streptococcus pneumoniae [9]) was 0.008 µg/mL (≈ 0.00985 µM). The MIC (Streptococcus pneumoniae [10]) was 0.008 µg/mL (≈ 0.00985 µM), the MIC (Streptococcus pneumoniae [11]) was 0.03 µg/mL (≈ 0.0369 µM) and the MIC (Streptococcus pneumoniae [12]) was 0.016 µg/mL (≈ 0.0197 µM).
